According to ChEMBL document CHEMBL3862037 (J Med Chem, 2016):
pIC50, pKi: −log10 of the molar value.

Experiments:
Rattus norvegicus [1] = species: Rattus norvegicus; experiment: Selectivity index, ratio of Ki for SERT in Sprague-Dawley rat brain stem membranes to Ki for DAT in Sprague-Dawley rat brain membranes; assay type: cell membranes
Rattus norvegicus [2] = species: Rattus norvegicus; experiment: Selectivity index, ratio of Ki for NET in Sprague-Dawley rat frontal cortex membranes to Ki for DAT in Sprague-Dawley rat brain membranes; assay type: cell membranes
[3] = target: Sodium-dependent serotonin transporter (Rattus norvegicus, UniProt P31652); experiment: Displacement of [3H]citalopram from SERT in Sprague-Dawley rat brain stem membranes incubated for 60 mins by radioligand binding assay; assay type: tissue-based
[4] = target: Sodium-dependent dopamine transporter (Rattus norvegicus, UniProt P23977); experiment: Displacement of [3H]WIN35,428 from DAT in Sprague-Dawley rat brain membranes incubated for 120 mins by radioligand binding assay; assay type: cell membranes, Membrane
[5] = Displacement of [3H]nisoxetine from NET in Sprague-Dawley rat frontal cortex membranes incubated for 180 mins by radioligand binding assay; set-up: species or system Membrane
[6] = Stability in mouse liver microsomes assessed as compound degradation at 10 uM in presence of NADPH regenerating system measured < 30 mins mins by LC/MS/MS method; assay type: ADME; conditions: 0.5 h
Summary of the method: (§1)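 Mouse liver microsomes (0.5 mg/mL) in 100 mM potassium phosphate pH 7.4 with NADPH regenerating system. Compound at 10 µM final; testosterone as positive control. Parent compound loss followed over time by LC/MS/MS on a C18 column with formic acid/acetonitrile gradient.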

[7] = Induction of locomotor activity in C57BL/6J mouse assessed as increase in traveled distance every 10 mins at 10 mg/kg, ip; assay type: organism-based; conditions: in vivo
D(4) dopamine receptor = target: T1, D(4) dopamine receptor (Homo sapiens, UniProt P21917); experiment: Displacement of [3H]N-methylspiperone from human D4R expressed in HEK293 cell membranes incubated for 1 hr by radioligand binding assay
T1 sequence (P21917 whole entry): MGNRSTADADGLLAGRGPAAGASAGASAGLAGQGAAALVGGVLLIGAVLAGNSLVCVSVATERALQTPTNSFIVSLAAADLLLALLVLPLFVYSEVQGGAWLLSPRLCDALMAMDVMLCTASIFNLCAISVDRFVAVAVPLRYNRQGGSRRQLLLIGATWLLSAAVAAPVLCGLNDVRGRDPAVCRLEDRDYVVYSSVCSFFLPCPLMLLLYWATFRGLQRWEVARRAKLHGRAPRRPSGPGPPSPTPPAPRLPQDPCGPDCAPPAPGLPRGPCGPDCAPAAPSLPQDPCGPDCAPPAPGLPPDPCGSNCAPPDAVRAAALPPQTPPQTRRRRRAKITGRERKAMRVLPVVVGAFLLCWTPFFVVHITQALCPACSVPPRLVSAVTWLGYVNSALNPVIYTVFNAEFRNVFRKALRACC
Summary of the method: (§2)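 Membranes from HEK293 cells stably expressing human D2R (20 µg protein) or D4R (30 µg protein). Buffer: EBSS with 0.2 mM sodium metabisulfite and 0.4 nM [3H]N-methylspiperone. Test compound at 11 half-log dilutions (100 µM–100 pM or 10 µM–10 pM) in 30% DMSO vehicle. Incubated 1 h at room temperature; nonspecific binding with 10 µM butaclamol.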

[8] = target: Sigma non-opioid intracellular receptor 1 (Cavia porcellus, UniProt Q60492); experiment: Displacement of [3H](+)-pentazocine from sigma1 receptor in whole-guinea pig brain minus cerebellum homogenates incubated for 120 mins by radioligand binding assay
Summary of the method: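 Guinea pig whole-brain (minus cerebellum) membranes, 8.0 mg OWW per tube, in 50 mM Tris-HCl pH 8.0 with 3 nM [3H](+)-pentazocine. Incubated 120 min at room temperature. Nonspecific binding defined by haloperidol. Stopped by GF/B filtration and scintillation counting. IC50 from nonlinear regression, converted to Ki. At least three independent experiments, each in triplicate.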

D(3) dopamine receptor = D(3) dopamine receptor (Homo sapiens, UniProt P35462); experiment: Displacement of [3H]N-methylspiperone from human D3R expressed in HEK293 cell membranes incubated for 1 hr by radioligand binding assay
D(2) dopamine receptor [9] = target: T2, D(2) dopamine receptor (Homo sapiens, UniProt P14416); experiment: Displacement of [3H]N-methylspiperone from human D2R expressed in HEK293 cell membranes incubated for 1 hr by radioligand binding assay; summary of the method: as §2
[10] = Stability in mouse liver microsomes assessed as compound remaining at 10 uM in presence of NADPH regenerating system measured up to 70 mins by LC/MS/MS method; assay type: ADME; conditions: read-out: Stability
[11] = Stability in mouse liver microsomes assessed as half life at 10 uM in presence of NADPH regenerating system by LC/MS/MS method; assay type: ADME; conditions: liver microsomes; summary of the method: as §1
[12] = target: Sodium-dependent dopamine transporter (Homo sapiens, UniProt Q01959); experiment: Displacement of [3H]WIN35,428 from wild type human DAT expressed in COS7 cell membranes incubated for >90 mins by radioligand binding assay; set-up: species or system COS-7
[13] = Stability in mouse liver microsomes assessed as compound remaining at 10 uM in absence of NADPH regenerating system measured after 60 mins by LC/MS/MS method; assay type: ADME, microsome; conditions: read-out: Stability
D(2) dopamine receptor [14] = target: T2, D(2) dopamine receptor; experiment: Antagonist activity at DRD2 (unknown origin) expressed in HEK293T cells transfected with Galphai1-RLuc8 and gamma2-GFP10 assessed as inhibition of quinpirole-induced Gi1 activation pre-incubated with quinpirole for 10 mins before compound incubation for 10 mins by BRET assay; assay type: cell-based, HEK-293T
Summary of the method: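 HEK-293T cells co-transfected with Flag-tagged D2 receptor, RLuc8-fused Gαi1, GFP10-fused Gγ and untagged Gβ, using constant total plasmid DNA at various partner ratios. Cells preincubated 10 min with 1 µM quinpirole, then 10 min with test compound. Read-out: BRET as fluorescence at 535 nm after 5 µM coelenterazine 400a.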

[15] = Displacement of [3H]WIN35,428 from human DAT Y156F mutant expressed in COS7 cell membranes incubated for >90 mins by radioligand binding assay; conditions: cos-7
[16] = Induction of locomotor activity in C57BL/6J mouse assessed as increase in traveled distance every 10 mins at 10 to 30 mg/kg, ip; assay type: organism-based; conditions: in vivo

T2 sequence (P14416 whole entry): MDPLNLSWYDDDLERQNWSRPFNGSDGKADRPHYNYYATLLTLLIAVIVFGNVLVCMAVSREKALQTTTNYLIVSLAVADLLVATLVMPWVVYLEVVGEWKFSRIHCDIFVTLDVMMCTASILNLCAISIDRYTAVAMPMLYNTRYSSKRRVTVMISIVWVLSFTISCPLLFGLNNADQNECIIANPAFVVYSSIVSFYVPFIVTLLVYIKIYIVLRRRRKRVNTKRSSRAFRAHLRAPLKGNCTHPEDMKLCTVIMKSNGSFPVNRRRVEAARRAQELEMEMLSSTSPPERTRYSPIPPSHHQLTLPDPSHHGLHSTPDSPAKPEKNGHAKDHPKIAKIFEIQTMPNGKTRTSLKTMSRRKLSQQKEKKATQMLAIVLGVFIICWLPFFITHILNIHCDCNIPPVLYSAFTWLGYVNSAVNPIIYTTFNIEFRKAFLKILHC
Sigma non-opioid intracellular receptor 1, sequence (Q60492 whole entry): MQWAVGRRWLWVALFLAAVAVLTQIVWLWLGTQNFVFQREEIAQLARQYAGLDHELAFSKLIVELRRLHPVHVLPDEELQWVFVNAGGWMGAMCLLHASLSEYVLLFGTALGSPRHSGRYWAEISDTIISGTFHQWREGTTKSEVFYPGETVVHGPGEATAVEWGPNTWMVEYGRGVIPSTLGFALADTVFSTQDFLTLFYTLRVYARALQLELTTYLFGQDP
D(3) dopamine receptor, sequence (P35462 whole entry): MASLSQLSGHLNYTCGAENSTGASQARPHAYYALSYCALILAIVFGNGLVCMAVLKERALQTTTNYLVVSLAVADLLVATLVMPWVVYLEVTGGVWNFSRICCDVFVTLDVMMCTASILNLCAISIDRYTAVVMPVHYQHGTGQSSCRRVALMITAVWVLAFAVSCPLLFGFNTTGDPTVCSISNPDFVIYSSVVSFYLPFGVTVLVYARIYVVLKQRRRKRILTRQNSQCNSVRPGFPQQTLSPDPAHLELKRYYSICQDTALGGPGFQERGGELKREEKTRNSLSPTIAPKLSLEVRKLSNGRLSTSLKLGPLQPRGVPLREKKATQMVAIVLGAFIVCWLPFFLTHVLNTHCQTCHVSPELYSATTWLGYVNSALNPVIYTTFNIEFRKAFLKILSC
Sodium-dependent dopamine transporter (Rattus norvegicus, UniProt P23977), sequence (P23977 whole entry): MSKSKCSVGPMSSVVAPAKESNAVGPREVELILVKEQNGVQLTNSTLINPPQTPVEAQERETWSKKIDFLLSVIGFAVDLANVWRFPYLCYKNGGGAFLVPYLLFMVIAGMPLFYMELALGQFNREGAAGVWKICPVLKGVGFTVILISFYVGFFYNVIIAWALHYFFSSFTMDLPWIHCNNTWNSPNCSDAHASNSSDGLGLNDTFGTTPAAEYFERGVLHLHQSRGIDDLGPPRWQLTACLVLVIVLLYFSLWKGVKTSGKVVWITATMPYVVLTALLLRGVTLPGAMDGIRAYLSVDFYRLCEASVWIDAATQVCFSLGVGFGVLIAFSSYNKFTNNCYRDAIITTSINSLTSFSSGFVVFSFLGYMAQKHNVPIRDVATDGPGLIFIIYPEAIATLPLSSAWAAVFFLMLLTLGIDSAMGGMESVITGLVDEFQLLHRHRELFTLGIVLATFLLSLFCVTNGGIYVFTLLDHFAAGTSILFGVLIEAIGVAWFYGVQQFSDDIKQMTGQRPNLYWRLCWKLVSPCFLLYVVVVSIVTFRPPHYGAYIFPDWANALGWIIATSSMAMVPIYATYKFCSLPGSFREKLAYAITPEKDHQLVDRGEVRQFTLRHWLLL
Sodium-dependent serotonin transporter, sequence (P31652 whole entry): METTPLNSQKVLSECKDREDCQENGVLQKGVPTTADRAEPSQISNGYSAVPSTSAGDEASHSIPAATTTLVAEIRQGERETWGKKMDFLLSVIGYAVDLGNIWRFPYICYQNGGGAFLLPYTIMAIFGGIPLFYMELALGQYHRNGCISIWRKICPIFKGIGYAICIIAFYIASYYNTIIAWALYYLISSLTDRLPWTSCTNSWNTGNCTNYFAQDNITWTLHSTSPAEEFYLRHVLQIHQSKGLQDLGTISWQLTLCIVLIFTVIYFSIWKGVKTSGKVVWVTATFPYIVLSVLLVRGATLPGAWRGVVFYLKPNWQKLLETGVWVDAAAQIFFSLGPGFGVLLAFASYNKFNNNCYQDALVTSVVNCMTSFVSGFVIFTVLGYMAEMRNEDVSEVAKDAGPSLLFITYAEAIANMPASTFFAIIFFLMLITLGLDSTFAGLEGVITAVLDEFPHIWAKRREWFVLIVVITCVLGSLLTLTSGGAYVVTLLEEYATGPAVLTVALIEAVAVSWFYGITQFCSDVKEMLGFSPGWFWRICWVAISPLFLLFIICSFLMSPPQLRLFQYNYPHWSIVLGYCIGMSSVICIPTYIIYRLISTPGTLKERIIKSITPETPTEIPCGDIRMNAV
Sodium-dependent dopamine transporter (Homo sapiens, UniProt Q01959), sequence (Q01959 whole entry): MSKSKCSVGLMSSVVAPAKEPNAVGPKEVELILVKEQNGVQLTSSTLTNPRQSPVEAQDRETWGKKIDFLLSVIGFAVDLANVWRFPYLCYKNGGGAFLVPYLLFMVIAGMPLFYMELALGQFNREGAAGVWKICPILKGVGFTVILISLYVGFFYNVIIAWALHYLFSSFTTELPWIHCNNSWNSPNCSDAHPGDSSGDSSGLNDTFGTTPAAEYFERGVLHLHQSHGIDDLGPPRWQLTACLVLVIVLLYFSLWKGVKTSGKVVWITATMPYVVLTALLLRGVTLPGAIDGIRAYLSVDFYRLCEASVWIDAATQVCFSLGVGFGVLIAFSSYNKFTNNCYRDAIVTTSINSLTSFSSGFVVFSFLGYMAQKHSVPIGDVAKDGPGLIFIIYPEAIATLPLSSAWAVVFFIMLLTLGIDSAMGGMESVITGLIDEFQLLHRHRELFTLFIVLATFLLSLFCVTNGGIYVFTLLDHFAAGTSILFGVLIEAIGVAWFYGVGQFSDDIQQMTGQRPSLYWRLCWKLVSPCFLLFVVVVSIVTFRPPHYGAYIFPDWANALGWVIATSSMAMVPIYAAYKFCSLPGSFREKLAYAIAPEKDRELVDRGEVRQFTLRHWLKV

SMILES	Ratio Ki (Rattus norvegicus [1])	Ratio Ki (Rattus norvegicus [2])	pKi [3]	pKi [4]	pKi [5]	also measured
[O-][S+](CCN1CCN(Cc2ccc(F)cc2)CC1)C(c1ccc(F)cc1)c1ccc(F)cc1 (stereo unspecified)	> 100	> 100	5.07	8.01	< 4.30	Stability [6]: Unstable
CC(O)CN1CCN(CCSC(c2cccc(Cl)c2)c2cccc(Cl)c2)CC1 (stereo unspecified)	> 100	> 100	4.97	6.84	4.50	
Fc1ccc(C(SCCN2CCN(CCCc3ccccc3)CC2)c2ccc(F)cc2)cc1	> 100	> 100				
CC(O)CN1CCN(C(=O)CSC(c2ccc(F)cc2)c2ccc(F)cc2)CC1 (stereo unspecified)	> 100	> 100	4.94	6.67		Stability [6]: Unstable
Fc1ccc(C(SCCN2CCN(Cc3ccccc3)CC2)c2ccc(F)cc2)cc1	> 100	> 100	6.02	8.13	5.08	
Fc1ccc(C(SCCN2CCN(Cc3ccc(Cl)cc3)CC2)c2ccc(F)cc2)cc1	> 100	> 100	6.04	7.71	5.13	
CC(O)CN1CCN(CCSC(c2ccccc2)c2ccccc2)CC1 (stereo unspecified)	> 100	> 100				
Fc1ccc(C(SCCNCCCc2ccccc2)c2ccc(F)cc2)cc1						Activity [7]: Non-Toxic; pKi (D(4) dopamine receptor): 7.55; pKi [8]: 6.80; pKi (D(3) dopamine receptor): 7.18; pKi (D(2) dopamine receptor [9]): 6.64
[O-][S+](CCN1CCN(Cc2ccccc2)CC1)C(c1ccc(F)cc1)c1ccc(F)cc1 (stereo unspecified)	> 100	> 100	4.95	7.57	4.34	
CC(O)CN1CCN(CC[S+]([O-])C(c2ccc(F)cc2)c2ccc(F)cc2)CC1 (stereo unspecified)						remaining at 70 min, 10 µM [10]: 50%; pKi (D(4) dopamine receptor): 5.42; pKi (D(3) dopamine receptor): 6.32; half-life at 10 µM [11]: 1 h; pKi [12]: 5.92; pKi (D(2) dopamine receptor [9]): 6.53; remaining at 1 h, 10 µM [13]: > 95%; pIC50 (D(2) dopamine receptor [14]): < 5.00; pKi [15]: 5.04
O=C(C[S+]([O-])C(c1ccc(F)cc1)c1ccc(F)cc1)N1CCN(CCCc2ccccc2)CC1 (stereo unspecified)	> 100	> 100	5.88	7.42	4.92	Stability [6]: Unstable
[O-][S+](CCN1CCN(CCCc2ccccc2)CC1)C(c1ccccc1)c1ccccc1 (stereo unspecified)	> 100	> 100	5.13			
CCCCN1C2CCC1CC(OC(c1ccc(F)cc1)c1ccc(F)cc1)C2 (stereo unspecified)				7.98	5.78	pKi (D(4) dopamine receptor): 6.23; pKi [8]: 8.62; pKi (D(3) dopamine receptor): 7.46; pKi (D(2) dopamine receptor [9]): 7.17
c1ccc(CCCN2CCN(CCSC(c3ccccc3)c3ccccc3)CC2)cc1	> 100	> 100				
O=C(C[S+]([O-])C(c1ccc(F)cc1)c1ccc(F)cc1)N1CCN(Cc2ccc(F)cc2)CC1 (stereo unspecified)	> 100	> 100	4.63	7.13		Stability [6]: Unstable
[O-][S+](CCN1CCN(CC(O)Cc2ccccc2)CC1)C(c1ccccc1)c1ccccc1 (stereo unspecified)	> 100	> 100				Stability [6]: Unstable
O=C(CSC(c1ccc(F)cc1)c1ccc(F)cc1)N1CCN(CCCc2ccccc2)CC1	> 100	> 100	5.50	7.54	4.69	

SMILES	Ratio Ki (Rattus norvegicus [1])	Ratio Ki (Rattus norvegicus [2])	pKi [3]	pKi [4]	pKi [5]	also measured
CC(O)CN1CCN(C(=O)C[S+]([O-])C(c2ccc(F)cc2)c2ccc(F)cc2)CC1 (stereo unspecified)	> 100	> 100	4.48	6.12		
[O-][S+](CCN1CCN(Cc2ccc(Cl)cc2)CC1)C(c1ccc(F)cc1)c1ccc(F)cc1 (stereo unspecified)	> 100	> 100	5.31	8.12	< 4.30	Stability [6]: Unstable
Fc1ccc(CN2CCN(CCSC(c3ccc(F)cc3)c3ccc(F)cc3)CC2)cc1	> 100	> 100	6.33	8.30	5.16	
Fc1ccc(C(SCCN2CCN(Cc3ccc(C(F)(F)F)cc3)CC2)c2ccc(F)cc2)cc1	> 100	> 100	5.69	7.58	4.81	
O=C(CSC(c1ccc(F)cc1)c1ccc(F)cc1)N1CCN(Cc2ccc(F)cc2)CC1	> 100	> 100	5.21	7.27		
CC(O)CN1CCN(C(=O)CSC(c2cccc(Cl)c2)c2cccc(Cl)c2)CC1 (stereo unspecified)	> 100	> 100		6.04	< 4.30	
CCCN1CCN(C(=O)CSC(c2ccc(F)cc2)c2ccc(F)cc2)CC1	> 100	> 100	5.22	6.56		
CCc1cc(Cl)c(OC)c(C(=O)NC[C@@H]2CCCN2CC)c1O [ETICLOPRIDE]						pKi (D(4) dopamine receptor): 7.15; pKi (D(2) dopamine receptor [9]): 9.59
O=C(CSC(c1ccc(F)cc1)c1ccc(F)cc1)N1CCN(Cc2ccc(Cl)cc2)CC1	> 100	> 100	5.66	7.23		
O=C(C[S+]([O-])C(c1ccc(F)cc1)c1ccc(F)cc1)N1CCN(Cc2ccc(Cl)cc2)CC1 (stereo unspecified)	> 100	> 100	5.02	7.25	4.20	
CC(O)CN1CCN(CC[S+]([O-])C(c2ccccc2)c2ccccc2)CC1 (stereo unspecified)	> 100	> 100				
OC(Cc1ccccc1)CN1CCN(CCSC(c2ccc(F)cc2)c2ccc(F)cc2)CC1 (stereo unspecified)	> 100	> 100				
CC(O)CN1CCN(CC[S+]([O-])C(c2cccc(Cl)c2)c2cccc(Cl)c2)CC1 (stereo unspecified)	> 100	> 100	4.23	6.39	< 4.30	
CCCN1CCN(C(=O)C[S+]([O-])C(c2ccc(F)cc2)c2ccc(F)cc2)CC1 (stereo unspecified)	> 100	> 100	4.84	6.55		
CC(O)CN1CCN(C(=O)C[S+]([O-])C(c2cccc(Cl)c2)c2cccc(Cl)c2)CC1 (stereo unspecified)	> 100	> 100		5.86	< 4.30	
[O-][S+](CCN1CCN(Cc2ccc(C(F)(F)F)cc2)CC1)C(c1ccc(F)cc1)c1ccc(F)cc1 (stereo unspecified)	> 100	> 100	5.17	7.40	< 4.30	Stability [6]: Unstable
NC(=O)C[S@@+]([O-])C(c1ccccc1)c1ccccc1 [ARMODAFINIL]						Activity [7]: Toxic; Activity [16]: Dose-dependent effect; pKi (D(4) dopamine receptor): < 4.00; pKi [8]: < 4.00; pKi (D(3) dopamine receptor): 4.41; pKi (D(2) dopamine receptor [9]): < 4.00
